Reference: ChEMBL document CHEMBL1212823, “m-Azipropofol (AziPm) a photoactive analogue of the intravenous general anesthetic propofol” (J Med Chem, 2010)
Values after ≈ are worked out from the molar mass of the structure shown. Active and inactive are the calls of the source. The rule behind the calls is not given here.

Assays:
[1] = species on record: Equus caballus; assay: Binding affinity to horse spleen apoferritin by isothermal titration calorimetry
Outline: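 Sequential titrations were linked and corrected with ligand-into-buffer, buffer-into-protein and buffer-into-buffer controls. Heats were fitted to a single binding-site class, Hill slope fixed at 1; mean with 95% CI.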

[2] = species on record: Equus caballus; assay: Binding affinity to horse spleen apoferritin using 1-AMA by fluorescence competition assay
Outline: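 HSAF 7 μM with 7 μM 1-aminoanthracene in pH 7.4 PBS, titrated with compound 0–110 μM. Excitation 380 nm, emission 400–800 nm, baseline-corrected. Variable-slope Hill fit gave IC50 and Hill slope; KD obtained by Cheng–Prusoff correction for the 1-AMA competitor.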

[3] = system: Xenopus laevis; assay: Anesthetic effect on Xenopus laevis tadpole assessed as loss of spontaneous motion measured for 30 seconds after 30 mins; type: functional, organism-based; conditions: 0.5 h
Outline: (§1)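 Xenopus tadpoles in groups of 10, in 30 mL pond water containing a range of compound concentrations, incubated 30 min to equilibrate. Water was then replaced with fresh pond water and recovery followed over 24 h.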

[4] = system: Xenopus laevis; assay: Anesthetic effect on Xenopus laevis tadpole assessed as loss of startle reflex after 30 mins; type: functional, organism-based; conditions: 0.5 h; outline: as §1
[5] = biological target: T1, GABA-A receptor; alpha-1/beta-2/gamma-2 (Rattus norvegicus) (UniProt P18508+P62813+P63138); assay: Activation of rat alpha-1-beta-2-gamma-2L expressed in HEK293 cells assessed as potentiation of GABA-induced current at 0.3 to 3 uM by electrophysiological assay relative to control; type: cell-based
[6] = biological target: T1, GABA-A receptor; alpha-1/beta-2/gamma-2 (Rattus norvegicus); assay: Activation of rat alpha-1-beta-2-gamma-2L expressed in HEK293 cells at 30 uM by electrophysiological assay; type: cell-based
[7] = Chemical stability of the compound assessed as half life in presence of UV irradiation; type: physicochemical
Outline: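 A 160 μM solution in distilled water in a 1 cm quartz cuvette was irradiated at 350 nm for 30 min. UV spectra were taken every 3 min to follow loss of the diazirine peak (368 nm); t1/2 reported with 95% CI.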

[8] = Solubility of the compound in water; type: physicochemical
Outline: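 Extinction coefficient of the 368 nm diazirine band determined in methanol at known concentration; maximal concentration in distilled water then calculated from UV absorbance using that coefficient.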

[9] = Binding affinity to horse spleen apoferritin using 1-AMA by fluorescence competition method

Compound | Activity [1] [µM] | Activity [2] [µM] | EC50 [3] [nM] | EC50 [4] [nM] | fold change (FC) [5] | Activity [6] | half-life [7] [min] | solubility [8] [µM] | Kd [9] [nM]
CC(C)c1ccc(C2(C(F)(F)F)N=N2)cc1O | 21 | 23 | 1100 | 3100 | 1.7 | inactive | 34 | 185 (≈ 45.2 µg/mL) | 19000
CC(C)c1cccc(C(C)C)c1O [PROPOFOL] | 4.8 | 12 | 1100 | 2800 | 9.3 | Active |  |  | 10000
